Experimental data: ChEMBL document CHEMBL1629579, “Correlating echinocandin MIC and kinetic inhibition of fks1 mutant glucan synthases for Candida albicans: implications for interpretive breakpoints” (Antimicrob Agents Chemother, 2009)
In brackets after ≈: the same amount, converted by molar mass. Numbered stars: 1 amine (or outer) side, 2 acyl side, 3 side chain; on linkers, the order of the positions; unused ones are H or OH. Bridge positions count the residues as written; N and C are the ends. Square brackets hold non-standard residues; d marks the D form. Peptide text beside a SMILES is read from it. * marks the point of attachment. pTerphenylCO(4''-OnC5H11) = CCCCCOc1ccc(-c2ccc(-c3ccc(C(=O)*)cc3)cc2)cc1; Orn(4R-OH,5R-OH) = O=C([C@H](C[C@@H](O)[C@@H](O)N[*:3])N[*:1])[*:2]; hTyr(3S-OH,4S-OH) = N[C@H](C(=O)O)[C@H](O)[C@@H](O)c1ccc(O)cc1; Pro(3S-OH,4S-Me) = C[C@H]1CN[C@H](C(=O)O)[C@H]1O; Hyp = O=C(O)[C@@H]1C[C@@H](O)CN1

Experiments:
Candida albicans [1] = assay: Antimicrobial activity against Candida albicans 1002 by M27-A3 method; assay type: functional
Outline: (§1)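 Broth microdilution per CLSI M27-A3 in RPMI 1640, with and without 50% human serum, in triplicate. C. krusei ATCC 6258 and C. parapsilosis ATCC 22019 served as quality-control strains. MIC reported as arithmetic mean of three repetitions on separate days.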

[2] = Inhibition of Candida albicans 205 1,3-beta-D-glucan synthase subunit FKS1p T1933C mutant
Outline: (§2)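 Enzyme is product-entrapped 1,3-β-D-glucan synthase, enriched from membranes of each strain grown at 37°C with shaking in YPD broth to early stationary phase. Filtration polymerization assay uses [3H]UDPG, started by adding enzyme and run 60 min at 25°C. Echinocandins are added as serial dilutions, with 1% DMSO controls for anidulafungin. IC50 is from a variable-slope sigmoidal fit; values are triplicate arithmetic means.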

[3] = Inhibition of Candida albicans 5415 1,3-beta-D-glucan synthase subunit FKS1p T1933C mutant; outline: as §2
Candida albicans [4] = assay: Activity at Candida albicans 194 1,3-beta-D-glucan synthase subunit FKS1p C1934T/G4082R mutant
Outline: (§3)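 Product-entrapped 1,3-β-D-glucan synthase from cells grown in YPD at 37°C to early stationary phase. Wells held 50 mM HEPES pH 7.5, 10% glycerol, 1.5 mg/ml BSA, 25 mM KF, 1 mM EDTA, 25 μM GTP-γ-S, 1 μg enzyme and [3H]UDPG (0.015–2 mM). Reactions ran 60 min at 25°C. Vmax and Km came from Lineweaver-Burke plots, in triplicate.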

Candida albicans [5] = assay: Antimicrobial activity against Candida albicans SC5314 by M27-A3 method; assay type: functional; outline: as §1
Candida albicans [6] = assay: Antimicrobial activity against Candida albicans 5415 harboring FKS1 T1933C mutant gene and FKS1 hotspot1 S645P mutant gene by M27-A3 method; assay type: functional
Outline: (§4)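 Broth microdilution per CLSI M27-A3 in RPMI 1640, done in triplicate on three separate days. Each strain was tested with and without 50% human serum. C. krusei ATCC 6258 and C. parapsilosis ATCC 22019 served as QC strains. Arithmetic means are reported, and geometric means were used for comparison.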

Candida albicans [7] = assay: Antimicrobial activity against Candida albicans 90028 by M27-A3 method; assay type: functional; outline: as §1
[8] = Inhibition of Candida albicans SC5314 1,3-beta-D-glucan synthase subunit FKS1p; outline: as §2
[9] = Inhibition of Candida albicans 177 1,3-beta-D-glucan synthase subunit FKS1p T1922C mutant; outline: as §2
Candida albicans [10] = assay: Antimicrobial activity against Candida albicans 85 harboring FKS1 C1934T mutant gene and FKS1 hotspot1 S645F mutant gene by M27-A3 method in presence of 50% human serum; assay type: functional; outline: as §4
Candida albicans [11] = assay: Antimicrobial activity against Candida albicans 119 harboring FKS1 T1921C mutant gene and FKS1 hotspot1 F641L mutant gene by M27-A3 method in presence of 50% human serum; assay type: functional; outline: as §4
Candida albicans [12] = assay: Antimicrobial activity against Candida albicans 3107 by M27-A3 method; assay type: functional; outline: as §4
Candida albicans [13] = assay: Antimicrobial activity against Candida albicans 3795 by M27-A3 method; assay type: functional; outline: as §1
Candida albicans [14] = assay: Activity at Candida albicans 121 1,3-beta-D-glucan synthase subunit FKS1p G4082A mutant; outline: as §3
Candida albicans [15] = assay: Antimicrobial activity against Candida albicans A15-10 harboring FKS1 T1933C mutant gene and FKS1 hotspot1 S645P mutant gene by M27-A3 method; assay type: functional; outline: as §4
Candida albicans [16] = assay: Activity at Candida albicans 89 1,3-beta-D-glucan synthase subunit FKS1p C1934A mutant; outline: as §3
[17] = Inhibition of Candida albicans 1002 1,3-beta-D-glucan synthase subunit FKS1p
Outline: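 Product-entrapped glucan synthase from YPD-grown cells (37°C, early stationary phase) in a filtration polymerization assay with [3H]UDPG. Echinocandin serial dilutions were added, with 1% DMSO in controls for anidulafungin. Reactions were started with enzyme, run 60 min at 25°C and stopped on ice. IC50 came from a variable-slope sigmoidal fit, in triplicate.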

Candida albicans [18] = assay: Antimicrobial activity against Candida albicans 177 harboring FKS1 T1922C mutant gene and FKS1 hotspot1 F641S mutant gene by M27-A3 method in presence of 50% human serum; assay type: functional; outline: as §4
Candida albicans [19] = assay: Antimicrobial activity against Candida albicans 205 harboring FKS1 T1933C mutant gene and FKS1 hotspot1 S645P mutant gene by M27-A3 method; assay type: functional; outline: as §4
Candida albicans [20] = assay: Antimicrobial activity against Candida albicans 89 harboring FKS1 C1934A mutant gene and FKS1 hotspot1 S645Y mutant gene by M27-A3 method in presence of 50% human serum; assay type: functional; outline: as §4
Candida albicans [21] = assay: Activity at Candida albicans 5415 1,3-beta-D-glucan synthase subunit FKS1p T1933C mutant; outline: as §3
[22] = Inhibition of Candida albicans 3107 1,3-beta-D-glucan synthase subunit FKS1p; outline: as §2
Candida albicans [23] = assay: Antimicrobial activity against Candida albicans 194 harboring FKS1 C1934T/G4082R mutant gene and FKS1 hotspot1 S645F mutant gene and FKS1 hotspot2 R1361R/H mutant gene by M27-A3 method; assay type: functional; outline: as §4
Candida albicans [24] = assay: Activity at Candida albicans 36082 1,3-beta-D-glucan synthase subunit FKS1p
Outline: (§5)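 Glucan synthase from cells grown at 37°C with vigorous shaking to early stationary phase in YPD. Membrane enzyme enriched by product entrapment. Serial echinocandin dilutions; ANF controls held 1% DMSO. Reaction started by adding enzyme, run 60 min at 25°C in a filtration polymerization assay, stopped on ice. IC50 from a variable-slope sigmoidal fit; means of three repetitions on separate days.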

Candida albicans [25] = assay: Antimicrobial activity against Candida albicans 122 harboring FKS1 C1946A mutant gene and FKS1 hotspot1 P649H mutant gene by M27-A3 method; assay type: functional; outline: as §4
Candida albicans [26] = assay: Activity at Candida albicans 90028 1,3-beta-D-glucan synthase subunit FKS1p; outline: as §5
Candida albicans [27] = assay: Activity at Candida albicans 119 1,3-beta-D-glucan synthase subunit FKS1p T1921C mutant; outline: as §3
Candida albicans [28] = assay: Antimicrobial activity against Candida albicans 2762 harboring FKS1 T1922C mutant gene and FKS1 hotspot1 F641S mutant gene by M27-A3 method in presence of 50% human serum; assay type: functional; outline: as §4
Candida albicans [29] = assay: Antimicrobial activity against Candida albicans 177 harboring FKS1 T1922C mutant gene and FKS1 hotspot1 F641S mutant gene by M27-A3 method; assay type: functional; outline: as §4
Candida albicans [30] = assay: Antimicrobial activity against Candida albicans 149 harboring FKS1 G1942T mutant gene and FKS1 hotspot1 D648Y mutant gene by M27-A3 method in presence of 50% human serum; assay type: functional; outline: as §4
Candida albicans [31] = assay: Antimicrobial activity against Candida albicans 3795 by M27-A3 method in presence of 50% human serum; assay type: functional; outline: as §4

Q: Which results are given for `CCCCCOc1ccc(-c2ccc(-c3ccc(C(=O)N[C@H]4C[C@@H](O)[C@@H](O)NC(=O)[C@@H]5[C@@H](O)[C@@H](C)CN5C(=O)[C@H]([C@@H](C)O)NC(=O)[C@H]([C@H](O)[C@@H](O)c5ccc(O)cc5)NC(=O)[C@@H]5C[C@@H](O)CN5C(=O)[C@H]([C@@H](C)O)NC4=O)cc3)cc2)cc1` [ANIDULAFUNGIN] ({pTerphenylCO(4''-OnC5H11)}-[Orn(4R-OH,5R-OH)]T[Hyp][hTyr(3S-OH,4S-OH)]T[Pro(3S-OH,4S-Me)]; lactam 1-C)?
A: MIC (Candida albicans [1]): 0.06 mg/L (≈ 0.0526 µM); IC50 [2]: 0.989 mg/L (≈ 0.867 µM); Ki [2]: 3.2231 mg/L (≈ 2.83 µM); IC50 [3]: 1.152 mg/L (≈ 1.01 µM); Ki [3]: 4.15411 mg/L (≈ 3.64 µM); Km (Candida albicans [4]): 61 µM; Vmax (Candida albicans [4]): 5.81 nmol/min; MIC (Candida albicans [5]): 0.08 mg/L (≈ 0.0702 µM); MIC (Candida albicans [6]): 2 mg/L (≈ 1.75 µM); MIC (Candida albicans [7]): 0.03 mg/L (≈ 0.0263 µM); IC50 [8]: 0.00089 mg/L (≈ 0.000781 µM); Ki [8]: 0.00133 mg/L (≈ 0.00117 µM); IC50 [9]: 2.622 mg/L (≈ 2.3 µM); Ki [9]: 4.34233 mg/L (≈ 3.81 µM); MIC (Candida albicans [10]): 8 mg/L; MIC (Candida albicans [11]): 2 mg/L; MIC (Candida albicans [12]): 0.03 mg/L (≈ 0.0263 µM); MIC (Candida albicans [13]): 0.06 mg/L (≈ 0.0526 µM); Km (Candida albicans [14]): 129 µM; Vmax (Candida albicans [14]): 4.41 nmol/min; MIC (Candida albicans [15]): 4 mg/L (≈ 3.51 µM); Km (Candida albicans [16]): 61 µM; Vmax (Candida albicans [16]): 2.51 nmol/min; IC50 [17]: 0.00796 mg/L (≈ 0.00698 µM); Ki [17]: 0.00239 mg/L (≈ 0.0021 µM); MIC (Candida albicans [18]): 4 mg/L; MIC (Candida albicans [19]): 1.33 mg/L (≈ 1.17 µM); MIC (Candida albicans [20]): 8 mg/L; Km (Candida albicans [21]): 98 µM; Vmax (Candida albicans [21]): 3.12 nmol/min; IC50 [22]: 0.00312 mg/L (≈ 0.00274 µM); Ki [22]: 0.00167 mg/L (≈ 0.00146 µM); MIC (Candida albicans [23]): 4 mg/L (≈ 3.51 µM); Km (Candida albicans [24]): 89 µM; Vmax (Candida albicans [24]): 5.87 nmol/min; MIC (Candida albicans [25]): 0.67 mg/L (≈ 0.588 µM); Km (Candida albicans [26]): 67 µM; Vmax (Candida albicans [26]): 4.71 nmol/min; Km (Candida albicans [27]): 54 µM; Vmax (Candida albicans [27]): 2.54 nmol/min; MIC (Candida albicans [28]): 4 mg/L; MIC (Candida albicans [29]): 0.83 mg/L (≈ 0.728 µM); MIC (Candida albicans [30]): 4 mg/L; MIC (Candida albicans [31]): 0.44 mg/L
